Calls of active or inactive are those of the source.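 How the source made its calls, unless noted: active means calcium signal rise above buffer-control mean plus 5 SD in both duplicates, and also a hit in the primary screen; inactive means the rest.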
Biological target: Short transient receptor potential channel 4 (Mus musculus) (UniProt Q9QUQ5)
Test: calcium flux activators in TRPC4/5HT1a cells, counter-screen for TRPC4 activator project, cell-based, second counter screen, HEK293 TRPC4/5HT1a, Fluo-4 (AID 434977);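 on activation: plate controls were assay buffer for no effect and maximal serotonin response for full effect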
Conditions: Fluo-4 calcium flux, at 10 µM; stronger effect = higher value

SMILES	outcome	activation
COc1cc(C(F)(F)F)nc2c(Br)c(C(C)(C)C)nn12	inactive	
COc1ccccc1N(C(=O)c1snc(C(N)=O)c1N)C(C(=O)NC1CCCC1)c1ccc2ncccc2c1 (stereo not given)	inactive	
CCc1c(C(=O)N2CCCN(C)CC2)csc1C	inactive	
O=c1c2ccccc2nc(SCc2ccc([N+](=O)[O-])cc2)n1CCCO	inactive	
CN1/C(=C\C(=O)C[n+]2ccc3ccccc3c2)C(C)(C)c2ccccc21	inactive	
CN(C)CCCN(C(=O)c1ccc(S(=O)(=O)N2CCCC2)cc1)c1nc2c(F)cc(F)cc2s1	inactive	
O=[N+]([O-])c1cccc(N(CC(O)CN2CCCC2)S(=O)(=O)c2ccccc2)c1 (stereo not given)	inactive	
Cc1cc(Nc2cccc(O)c2)c2ccccc2n1	inactive	
COc1ccc(CN2CCN(Cc3ccc(C(F)(F)F)cc3)CC2)c(OC)c1	inactive	
O=[N+]([O-])c1ccc(O)c(C2=NNC(c3ccccc3F)C2)c1 (stereo not given)		8.52% (active)
Cn1c(-c2ccccc2)cnc1NCc1ccc(F)cc1	inactive	
COc1nc(N=C(N)N)nc2ccc(C)cc12	inactive	
CN(CC(=O)NC1CCCc2ccccc21)C1CCCCC1 (stereo not given)	inactive	
O=C(CSc1nnc(-c2ccc(Cl)cc2Cl)n1C1CCCCC1)N1CCCC1	inactive	
Cc1ccc(Nc2cc(C)nc3c(C)cccc23)cc1	inactive	
COc1cc(OC)c(C2N(C)c3ccccc3N2C)cc1OC	inactive	
O=[N+]([O-])c1cccc(-c2nnc(C3CC3)o2)c1	inactive	
O=C(NCCN1CCOCC1)c1cc2sccc2n1Cc1ccc(F)cc1	inactive	
CN(C)CCCNc1c2ccccc2nc2ccccc12	inactive	
COc1ccccc1Nc1nc(NCC2CCCO2)c2ccccc2n1 (stereo not given)	inactive	

SMILES	outcome	activation
CC12CCC(C/C1=N/OC(=O)c1cccc([N+](=O)[O-])c1)C2(C)C (stereo not given)	inactive	
CCN(CC)CCN(C(=O)c1ccccc1OC)c1nc2ccc(F)cc2s1	inactive	
CCOc1ccccc1N(C(=O)c1snc(C(N)=O)c1N)C(C(=O)NCc1ccccc1)c1ccc(O)cc1 (stereo not given)	inactive	
Cc1cc([N+](=O)[O-])ccc1NCc1ccccc1	inactive	
Cn1c(-c2ccc(F)cc2)cnc1NCc1ccc(F)cc1F	inactive	
Nc1cc(N2CCCCC2)c([N+](=O)[O-])cc1Cl	inactive	
CN(C)C(CNC(=O)c1cccc(C(F)(F)F)c1)c1ccco1 (stereo not given)	inactive	
COc1ccc(CN2CCN(C(=O)c3ccc(F)cc3)CC2)c(OC)c1	inactive	
COCCn1c(SCc2ccccc2F)nc2ccccc2c1=O	inactive	
COc1ccccc1C(=O)Nc1ccc2c(c1)CCCN2C(=O)c1cccs1	inactive	
CCCCn1c(NCc2ccc(N(C)C)cc2)nc2ccccc21	inactive	
COc1ccc([N+](=O)[O-])cc1NCc1ccco1	inactive	
Cc1cc(C)c2nc(C)cc(N/N=C/c3ccc(O)cc3)c2c1	inactive	
Cc1nn(C(=O)CNS(=O)(=O)c2ccccc2)c(C)c1Sc1ccc(Cl)cc1	inactive	
Cc1n[nH]c(C)c1CCCCOc1ccccc1F	inactive	
COC(=O)C1=C(C)N(Cc2ccccc2)C(=S)N[C@H]1c1ccccc1	inactive	
CC1(c2ccccc2)CC(C)(C)N(C(=O)C2CCCO2)c2ccccc21 (stereo not given)	inactive	
CC(OC(=O)CNC(=O)c1ccccc1F)C(=O)Nc1nc(-c2ccccc2)cs1 (stereo not given)	inactive	
CC(OCC(O)CN(C)CCOc1ccccc1)c1ccc(Cl)cc1 (stereo not given)	inactive	
Cc1cc(-c2sccc2C)nc(-n2cccc2)n1	inactive	

Test system: not listed separately
Test: calcium flux inhibitors in TRPC4/5HT1a cells, confirmation, counter-screen for TRPC4 inhibitor project, cell-based, second counter screen, HEK293 TRPC4/5HT1a, Fluo-4 (AID 434978;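 active means primary screen active whose calcium signal fell more than 3 SD beyond the full-serotonin control mean in both duplicate plates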;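 on outcome: serotonin given first at submaximal then at maximal dose after compound preincubation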)
Conditions: Fluo-4 calcium flux, at 10 µM, serotonin added to trigger calcium flux; stronger effect = higher value
Procedure, shortened: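 System: HEK293 line stably carrying TRPC4 plus 5HT1a receptor; benchmarks: maximal serotonin stimulation controls; measured by: Fluo-4 calcium flux, kinetic fluorescence; reagent: sequential submaximal then ECmax serotonin stimulation; times: compound 110 s, submaximal serotonin 110 s, ECmax serotonin read 110 s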

SMILES	inhibition	outcome
COc1cc(C(F)(F)F)nc2c(Br)c(C(C)(C)C)nn12	35.3% (active)	
COc1ccccc1N(C(=O)c1snc(C(N)=O)c1N)C(C(=O)NC1CCCC1)c1ccc2ncccc2c1 (stereo not given)	40.6% (active)	
CCc1c(C(=O)N2CCCN(C)CC2)csc1C		inactive
O=c1c2ccccc2nc(SCc2ccc([N+](=O)[O-])cc2)n1CCCO	19.5% (active)	
CN1/C(=C\C(=O)C[n+]2ccc3ccccc3c2)C(C)(C)c2ccccc21		inactive
CN(C)CCCN(C(=O)c1ccc(S(=O)(=O)N2CCCC2)cc1)c1nc2c(F)cc(F)cc2s1		inactive
O=[N+]([O-])c1cccc(N(CC(O)CN2CCCC2)S(=O)(=O)c2ccccc2)c1 (stereo not given)		inactive
Cc1cc(Nc2cccc(O)c2)c2ccccc2n1		inactive
COc1ccc(CN2CCN(Cc3ccc(C(F)(F)F)cc3)CC2)c(OC)c1	23% (active)	
O=[N+]([O-])c1ccc(O)c(C2=NNC(c3ccccc3F)C2)c1 (stereo not given)		inactive
Cn1c(-c2ccccc2)cnc1NCc1ccc(F)cc1	25.1% (active)	
COc1nc(N=C(N)N)nc2ccc(C)cc12	21.1% (active)	
CN(CC(=O)NC1CCCc2ccccc21)C1CCCCC1 (stereo not given)		inactive
O=C(CSc1nnc(-c2ccc(Cl)cc2Cl)n1C1CCCCC1)N1CCCC1		inactive
Cc1ccc(Nc2cc(C)nc3c(C)cccc23)cc1	35.3% (active)	
COc1cc(OC)c(C2N(C)c3ccccc3N2C)cc1OC		inactive
O=[N+]([O-])c1cccc(-c2nnc(C3CC3)o2)c1		inactive
O=C(NCCN1CCOCC1)c1cc2sccc2n1Cc1ccc(F)cc1	33.8% (active)	
CN(C)CCCNc1c2ccccc2nc2ccccc12	22.7% (active)	
COc1ccccc1Nc1nc(NCC2CCCO2)c2ccccc2n1 (stereo not given)	31.5% (active)	

SMILES	inhibition	outcome
CC12CCC(C/C1=N/OC(=O)c1cccc([N+](=O)[O-])c1)C2(C)C (stereo not given)	28.3% (active)	
CCN(CC)CCN(C(=O)c1ccccc1OC)c1nc2ccc(F)cc2s1		inactive
CCOc1ccccc1N(C(=O)c1snc(C(N)=O)c1N)C(C(=O)NCc1ccccc1)c1ccc(O)cc1 (stereo not given)	41.9% (active)	
Cc1cc([N+](=O)[O-])ccc1NCc1ccccc1		inactive
Cn1c(-c2ccc(F)cc2)cnc1NCc1ccc(F)cc1F	29.9% (active)	
Nc1cc(N2CCCCC2)c([N+](=O)[O-])cc1Cl		inactive
CN(C)C(CNC(=O)c1cccc(C(F)(F)F)c1)c1ccco1 (stereo not given)		inactive
COc1ccc(CN2CCN(C(=O)c3ccc(F)cc3)CC2)c(OC)c1	35.3% (active)	
COCCn1c(SCc2ccccc2F)nc2ccccc2c1=O	20.8% (active)	
COc1ccccc1C(=O)Nc1ccc2c(c1)CCCN2C(=O)c1cccs1		inactive
CCCCn1c(NCc2ccc(N(C)C)cc2)nc2ccccc21	24.4% (active)	
COc1ccc([N+](=O)[O-])cc1NCc1ccco1		inactive
Cc1cc(C)c2nc(C)cc(N/N=C/c3ccc(O)cc3)c2c1		inactive
Cc1nn(C(=O)CNS(=O)(=O)c2ccccc2)c(C)c1Sc1ccc(Cl)cc1	11.3% (active)	
Cc1n[nH]c(C)c1CCCCOc1ccccc1F	28.3% (active)	
COC(=O)C1=C(C)N(Cc2ccccc2)C(=S)N[C@H]1c1ccccc1	25.6% (active)	
CC1(c2ccccc2)CC(C)(C)N(C(=O)C2CCCO2)c2ccccc21 (stereo not given)	38.3% (active)	
CC(OC(=O)CNC(=O)c1ccccc1F)C(=O)Nc1nc(-c2ccccc2)cs1 (stereo not given)	44.3% (active)	
CC(OCC(O)CN(C)CCOc1ccccc1)c1ccc(Cl)cc1 (stereo not given)	22.2% (active)	
Cc1cc(-c2sccc2C)nc(-n2cccc2)n1		inactive

— PubChem BioAssay
